This is an account of results in PubChem BioAssay.

Values without a mark were called inactive. Calls of active or inactive are those of the source.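 Rule for the calls, unless noted: active = viability at or below 30% in both replicate assays; inconclusive = viability at or below 30% in just one of the two assays; inactive = the rest.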

One experiment in a line: SK-BR-3 cell growth inhibitors, pilot screen, 24 h, human (AID 572;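 active = viability at or below 10% of carrier control in both of two separate runs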;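 note: compound exposure lasted between 18 and 24 h rather than exactly 24 h; 100% = carrier-treated control wells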). To be noted: SK-BR-3 viability, CellTiter-Glo luminescence, at 10 µM, hits give low values. (In general: In ATP-based viability assays light output follows the ATP content of the culture.)
With `CCOC(=O)C(CC)Sc1ncnc2nc[nH]c12` (stereo unspecified), the viability is 104%.
With `COc1cc2c(cc1OC)-c1nnc(C)n1C1(CCCC1)C2`, the viability was 87%.
In the case of `Nc1nc2n(n1)C(c1cccc(Br)c1)CC(c1ccccc1)N2` (stereo unspecified), the viability was 93.5%.

The nature of the next experiment: HUVEC growth inhibition – cell-based, human, primary screen (AID 575).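 Note: 100% = median of untreated cell wells with 0.1% DMSO on each plate.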 The settings on record: HUVEC proliferation, CellTiter-Glo luminescence, 72 h; at 10 µM; hits give low values. The gist of the method:
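System: primary human umbilical vein endothelial cells; Quantity: 1250 endothelial cells in each well; Buffer or medium: supplemented EBM, 2% fetal bovine serum; Doses: one dose, 10 µM final, 0.1% DMSO; Incubation: 72 h compound incubation; Technique: ATP-based CellTiter-Glo luminescent read; Evaluation: percent of median DMSO-control luminescence; Controls: vehicle and MePR control wells.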
`COc1ccc(C(=O)NCc2nnc(SC)n2C2CCCCC2)cc1`: the viability is 81.2%.
Still for that read-out and setting: in the case of `Oc1ccc(Cl)cc1-c1cc(-c2ccccc2)n[nH]1` it was 7.56% (active); in that of `O=C(CCCn1c(=O)c2sccc2n(Cc2cc(=O)n3ccccc3n2)c1=O)NCc1ccco1`, 87.7%; in that of `COC(=O)c1cn(NC(=O)C2CCCO2)c(=O)c2ccccc12` (stereo unspecified), 93.7%.
For `CCN(CC)CCCNC(=O)c1cn(C)c2ccc(S(=O)(=O)N(C)C)cc2c1=O`, the viability was 99.2%.
With `Cc1nnc(SCCn2c(N3CCC(Cc4ccccc4)CC3)nc3c2c(=O)[nH]c(=O)n3C)s1`, the viability is 78.1%.
On to `O=C(C(Cc1ccccc1)n1cccc1)N1CCCCCC1` (stereo unspecified), for which the viability was 87.6%.
For the compound `O=C(Cn1nc(Cc2ccncc2)c2ccccc2c1=O)N1CCN(C(=O)c2ccco2)CC1`, the viability was 85.6%.
As to `COc1ccc(-c2nc(CS(=O)CC(=O)NCc3ccccn3)c(C)o2)cc1` (stereo unspecified), the viability was 92.9%.
Still for that read-out and setting: in the case of `CCn1c(SCC(=O)Nc2ccc(Cl)cc2)nnc1C1CC1` it was 84.2%; in that of `CCOC(=O)CN(C(=O)c1ccccc1)c1ccccc1C`, 104%; in that of `COC(=O)Cc1cc(=O)[nH]c(Nc2nc3ccccc3o2)n1`, 74.6%.
On to `COc1ccc(C2CC(c3cccc(C)c3)n3ncnc3N2)cc1` (stereo unspecified), for which the viability is 88.8%.

Usually viability stands for a read-out of living cells in per cent, often relative to untreated cells.
